Values after ≈ are worked out from the molar mass of the structure shown.
What was measured:
Enterobacter cloacae [1] = assay: Antibacterial activity against drug-resistant Enterobacter cloacae EcDC64 isolate expressing pAP1 containing Escherichia coli ampD by Etest; assay type: functional
Enterobacter cloacae [2] = assay: Antibacterial activity against drug-resistant Enterobacter cloacae EcDC64 isolate expressing AcrAB-TolC efflux pump by Etest; assay type: functional
Enterobacter cloacae [3] = assay: Antibacterial activity against drug-resistant Enterobacter cloacae EcDC64 isolate expressing AcrAB-TolC efflux pump in presence of 20 ug/ml efflux pump inhibitor Phe-Arg-beta-naphthylamide by Etest
Enterobacter cloacae [4] = assay: Antibacterial activity against drug-resistant AcrAB-TolC efflux pump deficient Enterobacter cloacae EcdeltaacrA isolate by Etest; assay type: functional
Enterobacter cloacae [5] = assay: Antibacterial activity against drug-resistant AcrAB-TolC efflux pump deficient Enterobacter cloacae EcdeltaacrA isolate in presence of 20 ug/ml efflux pump inhibitor Phe-Arg-beta-naphthylamide by Etest; assay type: functional
Enterobacter cloacae [6] = assay: Antibacterial activity against drug-resistant AcrAB-TolC efflux pump deficient Enterobacter cloacae EcdeltaacrA isolate expressing pAP2 plasmid containing Enterobacter cloacae acrA gene by Etest; assay type: functional
Enterobacter cloacae [7] = assay: Antibacterial activity against drug-resistant AcrAB-TolC efflux pump deficient Enterobacter cloacae EcdeltaacrA isolate expressing pACYC184 plasmid by Etest; assay type: functional
Enterobacter cloacae [8] = assay: Antibacterial activity against drug-resistant AcrAB-TolC efflux pump deficient Enterobacter cloacae EcdeltaacrA isolate expressing pAP3 plasmid containing Enterobacter aerogenes acrR gene by Etest; assay type: functional
Enterobacter cloacae [9] = assay: Antibacterial activity against drug-resistant AcrAB-TolC efflux pump deficient Enterobacter cloacae EcdeltaacrA isolate expressing pBGS18 plasmid by Etest; assay type: functional
Enterobacter cloacae [10] = conditions: EcDC64
Enterobacter cloacae [11] = test system: Enterobacter cloacae
Enterobacter cloacae [12] = test system: Enterobacter cloacae; remark: listed apart in the source
Enterobacter cloacae [13] = test system: Enterobacter cloacae; remark: listed apart in the source
Enterobacter cloacae [14] = test system: Enterobacter cloacae; remark: listed apart in the source
Enterobacter cloacae [15] = test system: Enterobacter cloacae; remark: listed apart in the source
Enterobacter cloacae [16] = test system: Enterobacter cloacae; remark: listed apart in the source
Enterobacter cloacae [17] = assay: Antibacterial activity against drug-resistant Enterobacter cloacae EcDC64 isolate expressing AcrAB-TolC efflux pump by broth microdilution method; assay type: functional
Method in brief: (§1)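 Broth microdilution MICs for detergents and dyes (SDS, sodium cholate, sodium deoxycholate, acriflavine, ethidium bromide, Triton X-100, crystal violet). E. cloacae inoculum 5 × 10^5 CFU/ml, incubated 16 to 20 h at 37°C. The MIC was the lowest concentration giving complete growth inhibition. The acrA knockout carries a kanamycin-resistance insertion made by Red-mediated recombination.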

Enterobacter cloacae [18] = assay: Antibacterial activity against drug-resistant AcrAB-TolC efflux pump deficient Enterobacter cloacae EcdeltaacrA isolate by broth microdilution method; assay type: functional; method in brief: as §1
Enterobacter cloacae [19] = assay: Antibacterial activity against drug-resistant AcrAB-TolC efflux pump deficient Enterobacter cloacae EcdeltaacrA isolate expressing pAP2 plasmid containing Enterobacter cloacae acrA gene by broth microdilution method; assay type: functional; method in brief: as §1
Enterobacter cloacae [20] = assay: Antibacterial activity against drug-resistant AcrAB-TolC efflux pump deficient Enterobacter cloacae EcdeltaacrA isolate expressing pACYC184 plasmid by broth microdilution method; assay type: functional; method in brief: as §1
Enterobacter cloacae [21] = assay: Antibacterial activity against drug-resistant Enterobacter cloacae EcDC64 isolate expressing pBGS18 plasmid by broth microdilution method
Enterobacter cloacae [22] = assay: Antibacterial activity against drug-resistant Enterobacter cloacae EcDC64 isolate expressing pAP3 plasmid containing Enterobacter aerogenes acrR gene by broth microdilution method
Enterobacter cloacae [23] = assay: Antibacterial activity against drug-resistant Enterobacter cloacae EcDC64 isolate expressing AcrAB-TolC efflux pump by standard disk diffusion method; assay type: functional
Method in brief: (§2)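 Standard disk diffusion on Mueller-Hinton agar with telithromycin, fusidic acid, novobiocin, nalidixic acid, rifampin and norfloxacin disks. The read-out is the inhibition zone diameter in mm. The acrA-deleted strain was complemented with acrA on pAP-2, and pACYC184 served as the empty vector.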

Enterobacter cloacae [24] = assay: Antibacterial activity against drug-resistant Enterobacter cloacae EcDC64 isolate expressing AcrAB-TolC efflux pump in presence of 20 ug/ml efflux pump inhibitor Phe-Arg-beta-naphthylamide by standard disk diffusion method; assay type: functional; method in brief: as §2
Enterobacter cloacae [25] = assay: Antibacterial activity against drug-resistant AcrAB-TolC efflux pump deficient Enterobacter cloacae EcdeltaacrA isolate by standard disk diffusion method; assay type: functional; method in brief: as §2
Enterobacter cloacae [26] = assay: Antibacterial activity against drug-resistant AcrAB-TolC efflux pump deficient Enterobacter cloacae EcdeltaacrA isolate in presence of 20 ug/ml efflux pump inhibitor Phe-Arg-beta-naphthylamide by standard disk diffusion method; assay type: functional; method in brief: as §2
Enterobacter cloacae [27] = assay: Antibacterial activity against drug-resistant AcrAB-TolC efflux pump deficient Enterobacter cloacae EcdeltaacrA isolate expressing pAP2 plasmid containing Enterobacter cloacae acrA gene by standard disk diffusion method; assay type: functional; method in brief: as §2
Enterobacter cloacae [28] = assay: Antibacterial activity against drug-resistant AcrAB-TolC efflux pump deficient Enterobacter cloacae EcdeltaacrA isolate expressing pACYC184 plasmid by standard disk diffusion method; assay type: functional; method in brief: as §2
Enterobacter cloacae [29] = assay: Antibacterial activity against drug-resistant Enterobacter cloacae EcDC64 isolate expressing pBGS18 plasmid by standard disk diffusion method
Enterobacter cloacae [30] = assay: Antibacterial activity against drug-resistant Enterobacter cloacae EcDC64 isolate expressing pAP3 plasmid containing Enterobacter aerogenes acrR gene by standard disk diffusion method

C[C@@H](O)[C@H]1C(=O)N2C(C(=O)O)=C(SCCNC=N)C[C@H]12 [IMIPENEM ANHYDROUS]
MIC (Enterobacter cloacae [1]): 2 µg/mL (≈ 6.68 µM) | MIC (Enterobacter cloacae [2]): > 32 µg/mL | MIC (Enterobacter cloacae [3]): 32 µg/mL | MIC (Enterobacter cloacae [4]): 24 µg/mL (≈ 80.2 µM) | MIC (Enterobacter cloacae [5]): 6 µg/mL | MIC (Enterobacter cloacae [6]): > 32 µg/mL | MIC (Enterobacter cloacae [7]): > 32 µg/mL | MIC (Enterobacter cloacae [8]): 24 µg/mL (≈ 80.2 µM) | MIC (Enterobacter cloacae [9]): > 32 µg/mL

GENTAMICIN
MIC (Enterobacter cloacae [10]): 1.5 µg/mL | MIC (Enterobacter cloacae [11]): 0.125 µg/mL | MIC (Enterobacter cloacae [12]): 0.094 µg/mL | MIC (Enterobacter cloacae [13]): 1 µg/mL | MIC (Enterobacter cloacae [14]): 0.125 µg/mL | MIC (Enterobacter cloacae [15]): 0.25 µg/mL | MIC (Enterobacter cloacae [16]): 1 µg/mL

C[C@@H](O)[C@H]1C(=O)N2C(C(=O)O)=C(S[C@@H]3CN[C@H](C(=O)N(C)C)C3)[C@H](C)[C@H]12 [MEROPENEM]
MIC (Enterobacter cloacae [1]): 0.75 µg/mL (≈ 1.96 µM) | MIC (Enterobacter cloacae [2]): > 32 µg/mL | MIC (Enterobacter cloacae [3]): 32 µg/mL | MIC (Enterobacter cloacae [4]): 24 µg/mL (≈ 62.6 µM) | MIC (Enterobacter cloacae [5]): 1 µg/mL | MIC (Enterobacter cloacae [6]): > 32 µg/mL | MIC (Enterobacter cloacae [7]): > 32 µg/mL | MIC (Enterobacter cloacae [8]): 24 µg/mL (≈ 62.6 µM) | MIC (Enterobacter cloacae [9]): > 32 µg/mL

CCCCCCCCCCCCOS(=O)(=O)[O-].[Na+] [SODIUM LAURYL SULFATE]
MIC (Enterobacter cloacae [17]): 8190 µg/mL | MIC (Enterobacter cloacae [18]): 256 µg/mL | MIC (Enterobacter cloacae [19]): 4100 µg/mL | MIC (Enterobacter cloacae [20]): 128 µg/mL | MIC (Enterobacter cloacae [21]): 8190 µg/mL | MIC (Enterobacter cloacae [22]): 1020 µg/mL

CC(=O)O[C@H]1C[C@@]2(C)[C@@H](C[C@@H](O)[C@H]3[C@@]4(C)CC[C@@H](O)[C@@H](C)[C@@H]4CC[C@@]32C)/C1=C(\CCC=C(C)C)C(=O)O [FUSIDIC ACID]
inhibition zone (IZ) (Enterobacter cloacae [23]): 0 mm | inhibition zone (IZ) (Enterobacter cloacae [24]): >40 mm | inhibition zone (IZ) (Enterobacter cloacae [25]): 0 mm | inhibition zone (IZ) (Enterobacter cloacae [26]): 26 mm | inhibition zone (IZ) (Enterobacter cloacae [27]): 0 mm | inhibition zone (IZ) (Enterobacter cloacae [28]): 0 mm | inhibition zone (IZ) (Enterobacter cloacae [29]): 0 mm | inhibition zone (IZ) (Enterobacter cloacae [30]): 0 mm

CC[n+]1c(-c2ccccc2)c2cc(N)ccc2c2ccc(N)cc21.[Br-] [HOMIDIUM BROMIDE]
MIC (Enterobacter cloacae [17]): 2050 µg/mL | MIC (Enterobacter cloacae [18]): 128 µg/mL | MIC (Enterobacter cloacae [19]): 1020 µg/mL | MIC (Enterobacter cloacae [20]): 64 µg/mL | MIC (Enterobacter cloacae [21]): 2050 µg/mL | MIC (Enterobacter cloacae [22]): 256 µg/mL

C[n+]1c2cc(N)ccc2cc2ccc(N)cc21.[Cl-] [EUFLAVINE]
MIC (Enterobacter cloacae [17]): 128 µg/mL | MIC (Enterobacter cloacae [18]): 16 µg/mL | MIC (Enterobacter cloacae [19]): 64 µg/mL | MIC (Enterobacter cloacae [20]): 16 µg/mL | MIC (Enterobacter cloacae [21]): 128 µg/mL | MIC (Enterobacter cloacae [22]): 32 µg/mL

CN(C)c1ccc(C(=C2C=CC(=[N+](C)C)C=C2)c2ccc(N(C)C)cc2)cc1.[Cl-] [GENTIAN VIOLET]
MIC (Enterobacter cloacae [17]): 4100 µg/mL | MIC (Enterobacter cloacae [18]): 512 µg/mL | MIC (Enterobacter cloacae [19]): 1020 µg/mL | MIC (Enterobacter cloacae [20]): 256 µg/mL | MIC (Enterobacter cloacae [21]): 4100 µg/mL | MIC (Enterobacter cloacae [22]): 1020 µg/mL

CCn1cc(C(=O)O)c(=O)c2ccc(C)nc21 [NALIDIXIC ACID]
inhibition zone (IZ) (Enterobacter cloacae [23]): 24 mm | inhibition zone (IZ) (Enterobacter cloacae [24]): 27 mm | inhibition zone (IZ) (Enterobacter cloacae [25]): 33 mm | inhibition zone (IZ) (Enterobacter cloacae [26]): 40 mm | inhibition zone (IZ) (Enterobacter cloacae [27]): 12 mm | inhibition zone (IZ) (Enterobacter cloacae [28]): 30 mm | inhibition zone (IZ) (Enterobacter cloacae [29]): 21 mm | inhibition zone (IZ) (Enterobacter cloacae [30]): 29 mm
